Assay results gathered from unrelated publications.
Protocols differ between the studies behind these lines. In brackets after ≈: the same amount, converted by molar mass.
Read-out: microbial growth

COc1ccc(N=Nc2c(N)nn3c(-c4ccc(Cl)cc4Cl)cc(-c4ccc(OCc5ccccc5)cc4)nc23)cc1  MIC (Enterobacter cloacae; ATCC23355): 62.5 µg/mL (≈ 105 µM)
CO/N=C(\C(=O)N[C@@H]1C(=O)N2C(C(=O)O)=CCS[C@H]12)c1csc(N)n1  MIC (Enterobacter cloacae; broth dilution; ATCC13047): 2 µg/mL (≈ 5.22 µM)
Cc1ccc(N=Nc2c(N)nn3c(-c4ccc(C)cc4)cc(-c4ccc(OCc5ccccc5)cc4)nc23)cc1  MIC (Enterobacter cloacae; ATCC23355): 15.6 µg/mL (≈ 29.7 µM)
CCCCCCC#Cc1cncc(-c2nnc(SCc3ccc([N+](=O)[O-])o3)n2CCCN)c1  MIC (Enterobacter cloacae; broth dilution; DSM30054): > 64 µg/mL
CC[C@H]1OC(=O)[C@H](C)[C@@H](O[C@H]2C[C@@](C)(OC)[C@@H](O)[C@H](C)O2)[C@H](C)[C@@H](O[C@@H]2O[C@H](C)C[C@H](N(C)C)[C@H]2O)[C@](C)(O)C[C@@H](C)CN(C)[C@H](C)[C@@H](O)[C@]1(C)O  MIC (Enterobacter cloacae; broth dilution; ATCC13047): 4 µg/mL (≈ 5.34 µM)
CCCCCCC#Cc1cncc(-c2nnc(SCc3cc([N+](=O)[O-])cc([N+](=O)[O-])c3)n2CCCN)c1  MIC (Enterobacter cloacae; broth dilution; DSM30054): > 64 µg/mL
COc1ccc(N=Nc2c(N)nn3c(-c4ccco4)cc(-c4ccc(OCc5ccccc5)cc4)nc23)cc1  MIC (Enterobacter cloacae; ATCC23355): 7.81 µg/mL (≈ 15.1 µM)
Cc1cc(Nc2nnc(-c3n[nH]c4ccc(C)cc34)s2)cc([N+](=O)[O-])c1  MIC (Serratia marcescens; ATCC8100): 198 µg/mL (≈ 540 µM)
CCCCCCC#Cc1cncc(-c2nnc(SCc3ccc(Cl)cc3)n2CCCN)c1  MIC (Enterobacter cloacae; broth dilution; DSM30054): > 64 µg/mL
Cc1ccc2[nH]nc(-c3nnc(Nc4ccc(F)cc4)s3)c2c1  MIC (Serratia marcescens; ATCC8100): 56.9 µg/mL (≈ 175 µM)
Cc1ccc(-c2cc(-c3ccc(OCc4ccccc4)cc3)nc3c(N=Nc4ccc(F)cc4)c(N)nn23)cc1  MIC (Enterobacter cloacae; ATCC23355): 31.3 µg/mL (≈ 59.2 µM)
Cc1ccc2[nH]nc(-c3nnc(Nc4ccc(F)cc4Cl)s3)c2c1  MIC (Serratia marcescens; ATCC8100): 85.2 µg/mL (≈ 237 µM)
C[C@@H](O)[C@H]1C(=O)N2C(C(=O)O)=C(S[C@@H]3CN[C@H](C(=O)N(C)C)C3)[C@H](C)[C@H]12  MIC (Enterobacter cloacae; broth dilution; ATCC13047): 0.125 µg/mL (≈ 0.326 µM)
Cc1ccc2[nH]nc(-c3nnc(Nc4ccc([N+](=O)[O-])cc4)s3)c2c1  MIC (Serratia marcescens; ATCC8100): 56.2 µg/mL (≈ 159 µM)
CCCCCCC#Cc1cncc(-c2nnc(SCc3cc(C(F)(F)F)cc(C(F)(F)F)c3)n2CCCN)c1  MIC (Enterobacter cloacae; broth dilution; DSM30054): > 64 µg/mL
Cc1ccc(N=Nc2c(N)nn3c(-c4ccc(Cl)cc4Cl)cc(-c4ccc(OCc5ccccc5)cc4)nc23)cc1  MIC (Enterobacter cloacae; ATCC23355): 31.3 µg/mL (≈ 54 µM)
